Assay [1] is described as follows: thallium flux activation in parental CHO cells, counter-screen for KCNQ1 potentiator project (AID 493006;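 active means duplicate-averaged activation above buffer control mean plus 5 SD of those controls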;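 on activation: fluorescence ratio of max minus min over baseline after K+ and Tl+ depolarization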). The conditions noted are these: parental CHO-K1 cells, FluxOR thallium flux, at 10 µM; stronger effect = higher value. The gist of the method: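 Material: parental CHO-K1 cells, FluxOR dye-loaded; Also added: Potassium/thallium depolarization pulse; Schedule: overnight 37 °C plating, 90 min dye, 20 min dark compound; Signal: kinetic FluxOR fluorescence, 10 s baseline, 110 s after stimulus.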

In assay [2] the target is Potassium voltage-gated channel subfamily KQT member 1 (Homo sapiens) (UniProt P51787). In words: KCNQ1 potassium channel potentiators, confirmation, FluxOR thallium flux, CHO cells, duplicates (AID 493007;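 active means potentiation averaged over duplicate wells exceeding buffer-only control mean by more than 3 SD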;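 on outcome: cells depolarized by a potassium plus thallium sulfate stimulus after compound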). The conditions noted are these: KCNQ1 cell line, FluxOR thallium flux fluorescence, at 10 µM; stronger effect = higher value, % of reference activator effect, buffer zero. A digest of the protocol: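 System: KCNQ1-expressing CHO cell line; technique: kinetic thallium influx fluorescence with FluxOR dye, 10 s baseline, 110 s post-stimulus; timing: dye 90 min then compound 20 min, both at room temperature; controls: buffer-only wells as 0% and R-L3 activator as 100%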

For assay [3] the target is unchanged. Put plainly: KCNQ1 channel current potentiators, confirmation, orthogonal assay for KCNQ1 potentiator project, IonWorks patch clamp, KCNQ1-CHO cells (AID 493184). The conditions noted are these: automated patch clamp current, at 10 µM; stronger effect = higher value. A digest of the protocol: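 Test system: KCNQ1-expressing CHO cells. Medium: pH 7.4 external bath. Probe or stimulus: voltage step from -90 mV holding to +40 mV, 2,000 ms. Compound: 10 µM final, single point. Detection: automated perforated-patch electrophysiology. Read-out: percent current increase versus pre-compound level. Repeats: two replicates.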

For assay [4], the target named is Potassium voltage-gated channel subfamily KQT member 2 (Rattus norvegicus) (UniProt O88943). In words: rat KCNQ2 channel potentiation, selectivity assay for KCNQ1 potentiator project, KCNQ2-CHO-K1 cells (AID 493009;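 active means mean duplicate potentiation above the buffer control mean plus 5 SD of buffer wells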;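 further: assay conditions were tuned for KCNQ1 rather than KCNQ2 modulators; signal is max minus min fluorescence divided by baseline after thallium stimulus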). To be noted: FluxOR thallium flux fluorescence, at 10 µM; stronger effect = higher value, scaled: buffer 0, activator control 100.
Assay [5] has as its target T1, Potassium voltage-gated channel subfamily E member 1 (Homo sapiens) + Potassium voltage-gated channel subfamily KQT member 1 (Homo sapiens) (UniProt P15382+P51787). In words: KCNQ1/KCNE1 complex potentiators, confirmation, selectivity assay for KCNQ1 potentiator project, thallium flux, CHO-K1 KCNQ1/E1 cells (AID 493186;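 active means mean duplicate activation above the buffer control mean plus 5 SD of those controls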). The conditions noted are these: FluxOR thallium flux, at 10 µM; stronger effect = higher value. The gist of the method:
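Material: CHO-K1 cells with KCNQ1/E1 / Timing: dye 90 min, compound 20 min, room temperature / Technique: kinetic thallium-sensitive FluxOR dye fluorescence / Read-out: percent activation scaled between buffer and R-L3 ratio signals / Replicates: tested in duplicate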

For assay [6], the target named is Potassium voltage-gated channel subfamily KQT member 1 (Homo sapiens) (UniProt P51787). Put plainly: KCNQ1 potassium channel inhibitors, confirmation, cell-based, Tl flux, duplicate (AID 588353;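 active means primary screen active, with duplicate mean exceeding buffer control mean plus 3 SD of buffer wells, cut at about 28% in these data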;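 further: 0% = buffer control ratio and 100% = XE991 inhibitor control ratio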). The conditions noted are these: KCNQ1 cell line, FluxOR thallium flux fluorescence, at 10 µM, stronger effect = higher value. The gist of the method:
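System: stable KCNQ1-expressing CHO cell line; Reagent: Tl2SO4 plus K2SO4 stimulus, each 12.5 mM in 5x stock; Schedule: dye loading 90 min, compound 20 min, both room temperature; Measured by: thallium-sensitive FluxOR dye fluorescence; Read-out basis: percent inhibition of fluorescence change ratio, scaled buffer to XE991; Control set: buffer and XE991; Replication: duplicate.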

A short description of assay [7]: thallium flux effects in parental CHO cells, counter-screen for KCNQ1 inhibitor project, cell-based, Tl flux (AID 588366;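 active means mean of duplicate thallium-flux fluorescence ratios in parental host cells more than 5 SD below the buffer control mean, cut at about 0.38 in these data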;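 further: ratio is peak minus minimum fluorescence divided by baseline fluorescence; actives read low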). The conditions noted are these: parental CHO-K1, FluxOR thallium flux fluorescence ratio; at 10 µM; stronger effect = lower value; zero means no signal rise above baseline. The gist of the method:
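Assay system: CHO-K1 parental line without KCNQ1 | Reagent: K+/Tl+ depolarizing stimulus | Incubation: 90 min dye load, 20 min compound, room temperature | Technique: Kinetic FluxOR thallium-flux fluorescence, 10 s baseline plus 110 s | Evaluation: Peak-to-trough fluorescence change relative to baseline, duplicate mean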

Assay [8] concerns the target Potassium voltage-gated channel subfamily KQT member 2 (Rattus norvegicus) (UniProt O88943). In words: KCNQ2 channel inhibition, selectivity assay for KCNQ1 inhibitor project, cell-based (AID 651746;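 active means mean percent inhibition of the KCNQ2 thallium signal more than 5 SD above the buffer-only control wells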;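 on inhibition: 0% = buffer control wells and 100% = XE-991 inhibitor control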). The conditions noted are these: KCNQ2 cells, FluxOR thallium flux fluorescence, at 10 µM; stronger effect = higher value.
Assay [9] addresses T1, Potassium voltage-gated channel subfamily E member 1 (Homo sapiens) + Potassium voltage-gated channel subfamily KQT member 1 (Homo sapiens). Put plainly: KCNQ1/KCNE1 channel inhibition, selectivity assay for KCNQ1 inhibitor project, CHO-K1 cells, thallium flux, FluxOR (AID 652147;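 active means mean percent inhibition of duplicate wells above the buffer-only control mean plus 3 SD of those controls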;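 on inhibition: 0% = buffer only wells and 100% = XE-991 inhibitor control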). To be noted: FluxOR thallium flux fluorescence, at 10 µM; stronger effect = higher value. The gist of the method: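 Probe or stimulus: depolarizing thallium/potassium stimulus, 5x stock with 12.5 mM Tl2SO4 and K2SO4. System: KCNQ1/KCNE1 potassium channel-expressing cells, plated overnight. Timing: dye 90 min and compound 20 min at room temperature. Signal: kinetic FluxOR thallium-sensitive fluorescence, 1 Hz sampling, 150 s post-stimulus.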

Assay [10] has as its target Potassium voltage-gated channel subfamily KQT member 1 (Homo sapiens) (UniProt P51787). Put plainly: KCNQ1 channel inhibitors, confirmation, orthogonal assay, cell-based, automated electrophysiology (AID 624120;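 active means KCNQ1 current drop exceeding 3 SD of negative control wells, seen in both duplicate runs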). To be noted: KCNQ1-CHO cells, automated patch clamp current; at 10 µM. A digest of the protocol:
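System: KCNQ1-expressing CHO cells; Medium: external buffer at pH 7.4; Probe or stimulus: 2,000 ms voltage steps to +40 mV from -80 mV; Compound: 10 µM final, single dose; Technique: automated perforated-patch voltage clamp using amphotericin B; Measure: percent change in steady-state +40 mV current, post- versus pre-compound; Benchmarks: negative controls; Replication: duplicates.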

Consider 38 compounds from PubChem BioAssay.

Values without a mark were called inactive. Some of the results follow. Activity calls are given as the source filed them.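 How the source made its calls, unless noted: active means current rise at least 3 SD above the untreated control mean in each of two repeat wells; inactive means the rest.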

Potassium voltage-gated channel subfamily KQT member 1 (Homo sapiens), sequence (P51787 whole entry, looked up): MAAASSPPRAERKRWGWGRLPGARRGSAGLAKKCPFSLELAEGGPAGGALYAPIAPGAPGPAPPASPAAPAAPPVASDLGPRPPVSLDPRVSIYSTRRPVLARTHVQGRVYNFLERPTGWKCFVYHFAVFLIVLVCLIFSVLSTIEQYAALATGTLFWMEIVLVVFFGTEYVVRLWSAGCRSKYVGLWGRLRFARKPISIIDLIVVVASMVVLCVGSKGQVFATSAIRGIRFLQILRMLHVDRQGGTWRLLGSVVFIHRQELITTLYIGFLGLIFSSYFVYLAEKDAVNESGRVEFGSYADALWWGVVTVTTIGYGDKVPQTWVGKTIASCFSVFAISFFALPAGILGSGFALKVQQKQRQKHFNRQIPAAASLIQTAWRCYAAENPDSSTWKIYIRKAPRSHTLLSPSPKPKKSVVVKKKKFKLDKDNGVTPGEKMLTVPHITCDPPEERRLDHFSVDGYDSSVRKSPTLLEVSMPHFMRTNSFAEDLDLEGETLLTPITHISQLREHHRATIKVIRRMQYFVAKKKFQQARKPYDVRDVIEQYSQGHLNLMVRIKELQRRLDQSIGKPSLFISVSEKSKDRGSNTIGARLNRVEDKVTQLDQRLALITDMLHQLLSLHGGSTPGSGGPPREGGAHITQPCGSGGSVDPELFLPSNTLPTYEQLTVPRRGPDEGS
T1 sequence (P51787 whole entry, looked up): as the sequence (P51787 whole entry, looked up) above
Potassium voltage-gated channel subfamily KQT member 2 (Rattus norvegicus), sequence (O88943 whole entry, looked up): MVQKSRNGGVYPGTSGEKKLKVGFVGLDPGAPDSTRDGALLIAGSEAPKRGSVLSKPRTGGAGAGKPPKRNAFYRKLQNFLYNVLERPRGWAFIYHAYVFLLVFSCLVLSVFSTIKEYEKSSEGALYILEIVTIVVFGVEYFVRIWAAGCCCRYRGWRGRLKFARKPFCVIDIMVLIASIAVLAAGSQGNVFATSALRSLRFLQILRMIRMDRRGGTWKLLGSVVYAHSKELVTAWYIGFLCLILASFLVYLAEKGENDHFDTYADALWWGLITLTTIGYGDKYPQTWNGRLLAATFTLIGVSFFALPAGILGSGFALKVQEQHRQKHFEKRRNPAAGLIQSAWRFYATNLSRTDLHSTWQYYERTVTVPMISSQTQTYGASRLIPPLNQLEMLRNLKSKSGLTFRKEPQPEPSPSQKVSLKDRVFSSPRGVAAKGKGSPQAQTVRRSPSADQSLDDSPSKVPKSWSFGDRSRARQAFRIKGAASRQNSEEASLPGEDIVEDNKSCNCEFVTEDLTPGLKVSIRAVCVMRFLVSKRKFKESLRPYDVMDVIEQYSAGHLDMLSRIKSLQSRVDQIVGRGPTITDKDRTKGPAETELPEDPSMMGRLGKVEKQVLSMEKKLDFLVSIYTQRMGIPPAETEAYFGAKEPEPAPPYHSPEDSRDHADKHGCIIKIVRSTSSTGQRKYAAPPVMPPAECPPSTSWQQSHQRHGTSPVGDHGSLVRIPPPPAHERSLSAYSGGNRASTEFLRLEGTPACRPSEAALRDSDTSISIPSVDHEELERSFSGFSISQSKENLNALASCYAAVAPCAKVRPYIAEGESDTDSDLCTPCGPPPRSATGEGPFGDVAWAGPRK

Consider `N=C1/C(=C\c2ccc(-c3cccc(Cl)c3)o2)C(=O)N=C2SC=C(c3ccccc3)N12`, for which the result in assay [1] and in assay [3] was inactive. The potentiation in assay [2] was 29% (active).
Consider `CN(Cc1cccnc1)C(=O)Cc1ccc(NS(=O)(=O)c2cccc(C(F)(F)F)c2)cc1`, for which the result in assay [1], in assay [2] and in assay [3] was inactive.
For the compound `Cn1c(=O)c2c(ncn2CC(=O)OCC(=O)Nc2cc(Cl)ccc2Cl)n(C)c1=O`, the outcome in assay [1], in assay [2] and in [3] was inactive.
`O=C(Nc1cccc(-c2nnc(-c3ccco3)o2)c1)c1ccccc1`: the outcome in assay [1], in assay [2] and in assay [3] was inactive.
As for `Cc1cccc(-n2c(=S)[nH]c3c(oc4ccccc43)c2=O)c1`, the activation in assay [1] was 139% (active). In addition, the outcome in [2] and in [3] was inactive.
Regarding `O=C(NC(=S)Nc1nc2c(s1)CCCC2)c1ccc(C(=O)c2ccccc2)cc1`, the activation in assay [1] was 138% (active). The potentiation in assay [2] was 30% (active). The result in assay [3] was inactive.
Turning to `CCOC(=O)c1sc(NC(=O)c2ccccc2C(=O)O)c(C(=O)OCC)c1C`, the outcome in [1], in assay [2] and in [3] was inactive.
`COCC(=O)NC1CC2CCC(C1)N2C(=S)Nc1ccccc1C(=O)OC` (stereo not drawn): the outcome in assay [1], in assay [2] and in assay [3] was inactive.
Take `CC(CNC(=O)COc1ccccc1)OC(=O)Nc1ccc(Cl)c(Cl)c1` (stereo not drawn): the outcome in [1], in assay [2] and in assay [3] was inactive.
Regarding `Cc1cc(N2CCOCC2)nc(SCC(=O)c2ccc(Cl)cc2)n1`, the outcome in [1], in [2] and in assay [3] was inactive.
As to `COC(=O)c1ccc(CNC(=O)CSc2nc3sc(C)c(C)c3c(=O)n2C)o1`, in [1], the activation is 268% (active). The potentiation in assay [2] was 89.5% (active). In addition, in assay [3], the result was inactive.
On to `COc1ccc(O)c(C(=O)c2cnn(-c3ccc(Cl)cc3)c2)c1`, for which the outcome in assay [1], in assay [2] and in assay [3] was inactive.
With `CC1CN(C(=O)C2CC(=O)N(c3ccc(Cl)cc3)C2)CC(C)O1` (stereo not drawn), the result in [1], in [2] and in assay [3] was inactive.
As for `N#Cc1ccc2ccn(CC(=O)NCc3ccccc3)c2c1`, the result in [1], in [2] and in assay [3] was inactive.
As for `CCOc1ccc(-n2c(=S)sc3c(=O)n(-c4ccccc4)c(SC)nc32)cc1`, the outcome in assay [1], in assay [2] and in assay [3] was inactive.
On to `Oc1c(Br)cc(Br)cc1CNc1cccc2cccnc12`, for which the outcome in assay [1], in [4], in [3] and in assay [5] was inactive. The potentiation in assay [2] was 28.5% (active).
Turning to `CC(C)(C)c1ccc(CN2N=Nc3ccccc3S2(=O)=O)cc1`, the result in assay [1], in [2] and in assay [3] was inactive.
Regarding `CCc1ccc(NC(=O)C2CCN(C(=O)[C@@H]3Cc4ccccc4CN3)CC2)cc1`, the result in assay [1], in [2] and in assay [3] was inactive.
For the compound `CCCSc1ncnc2c1oc1ccccc12`, the outcome in assay [1], in assay [2], in assay [4], in assay [3] and in assay [5] was inactive.
`O=C(N1CCOCC1)N1CCC(n2nnc3ccccc32)CC1`: the result in assay [1], in assay [2] and in [3] was inactive.
With `O=C(CCSc1ccccc1)Nc1ccc(S(=O)(=O)Nc2ncccn2)cc1`, the result in [1], in [2] and in assay [3] was inactive.
As for `N#C/C(=C/c1cn(-c2ccccc2)nc1-c1cccc(OCc2ccc(F)cc2)c1)C(=O)NCCCn1ccnc1`, the outcome in assay [1], in [2] and in assay [3] was inactive.
On to `CCOc1ccccc1NC1=C(Cl)C(=O)N(c2ccccc2)C1=O`, for which the outcome in assay [1], in assay [2] and in assay [3] was inactive.
Take `Cc1ccc(-n2c(-c3ccc(Cl)cc3)n[nH]c2=S)c(C)c1`: the result in assay [1], in assay [2] and in [3] was inactive.
On to `Cn1c(N/N=C/c2cccs2)cc(=O)n(C)c1=O`, for which the result in [1], in [2] and in assay [3] was inactive.
Take `CCOC(=O)N1CCN(C(=S)NC(=O)c2ccc(F)c(F)c2)CC1`: the result in assay [1], in assay [2], in assay [4], in assay [3] and in assay [5] was inactive.
Turning to `C/C(=N\OCC(=O)Nc1ccc(OC(F)(F)F)cc1)c1ccc2c(c1)OCCO2`, the result in assay [1], in assay [2] and in assay [3] was inactive.
As to `CCn1c(SCC(=O)Nc2ccccc2F)nnc1-c1cnccn1`, the result in [1], in [2], in [4], in assay [3] and in [5] was inactive.
On to `CCNC(=O)c1ccc(OCC(=O)Nc2ccc(F)cc2)c(OC)c1`, for which the inhibition in assay [6] is 0% [the number is a placeholder, only the call stands]; in [9] it was 51% (active). Also, the fluorescence ratio (Tl flux) in assay [7] is 0.446. The outcome in assay [8] was inactive.
Consider `Cc1nc(N2CCN(c3ccccn3)CC2)c2c(C)c(C(=O)Nc3ccc(F)c(Cl)c3)sc2n1`, for which the inhibition in assay [6] was 160% (active); in assay [8] it was 124% (active). Also, the fluorescence ratio (Tl flux) in [7] was 0.345 (active).
As for `Cc1nc(N2CCN(c3ccccn3)CC2)c2c(C)c(C(=O)Nc3ccc(F)cc3)sc2n1`, the inhibition is 146% (active) in assay [6] and 141% (active) in [8]. The fluorescence ratio (Tl flux) in assay [7] was 0.324 (active).
Turning to `COc1ccc(Cl)cc1NC(=O)C(C)N1CCc2ccccc21` (stereo not drawn), the inhibition in assay [6] is 114% (active); in assay [8], 91% (active); in [9], 132% (active). In addition, the fluorescence ratio (Tl flux) in [7] is 0.428. In addition, the call in assay [10] was inactive.
As to `Cc1cc(Br)ccc1NC(=O)c1cnc(N2CCN(c3ccccn3)CC2)c2ccccc12`, the inhibition in [6] was 89% (active); in [8] it was 94.7% (active); in assay [9], 124% (active). The fluorescence ratio (Tl flux) in assay [7] was 0.444. In addition, in [10], the call was inactive.
`S=C(NCCCc1ccccc1)Nc1ccc(Br)cc1`: the inhibition in assay [6] was 150% (active); in [9], 76.5% (active). Besides, in assay [7], the fluorescence ratio (Tl flux) was 0.591. Besides, the call in assay [10] and in assay [8] was inactive.
Consider `O=C1CCCN1CCCNC(=S)Nc1ccc(F)c(Cl)c1`, for which the inhibition is 51% (active) in assay [6], 72.7% (active) in assay [8] and 58.5% (active) in assay [9]. For the same compound, the fluorescence ratio (Tl flux) in assay [7] was 0.445.
Consider `CC(C)OCCCNc1ncnc2c1[nH]c1ccc(F)cc12`, for which the inhibition in [6] is 95.5% (active). In addition, in assay [7], the fluorescence ratio (Tl flux) was 0.443. In [10], the call was active. The compound was called inactive in assay [8] and in assay [9].
On to `CCC(=C/c1sc2ccc3ccccc3c2[n+]1C)/C=C1\Sc2ccc3ccccc3c2N1C`, for which the inhibition in assay [6] was 57.5% (active); in assay [8] it was 59% (active); in assay [9] it was 64% (active). Further, in assay [7], the fluorescence ratio (Tl flux) was 0.508.
With `CC(C)(CCl)C(=O)Nc1ccc(Sc2ccc(F)cc2)cc1`, the inhibition in [6] was 166% (active); in assay [8] it was 111% (active). In addition, in [7], the fluorescence ratio (Tl flux) was 0.393.
